Assay results from ChEMBL document CHEMBL4346670, “Discovery of Novel Janus Kinase (JAK) and Histone Deacetylase (HDAC) Dual Inhibitors for the Treatment of Hematological Malignancies” (J Med Chem, 2019).
The source made the active and inactive calls. The rule behind the calls is not given here.

How the values were obtained:
MOLT-4 = experiment: Antiproliferative activity against human MOLT4 cells assessed as reduction in cell viability after 48 hrs by MTT assay; assay type: functional, cell-based; conditions: MOLT-4, 48 h
How it was run: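 Cells kept in RPMI1640 with 10% FBS at 37 °C, 5% CO2. Seeded and grown for 12 h, then exposed to a range of compound concentrations for 48 h. 0.5% MTT added for 4 h, formazan dissolved in DMSO, absorbance read at 570 nm.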

HEL = experiment: Antiproliferative activity against HEL cells harboring JAK2 V617F mutant assessed as reduction in cell viability after 48 hrs by MTT assay; assay type: functional, cell-based; conditions: Homo sapiens
[1] = target: Tyrosine-protein kinase JAK2 (Homo sapiens, UniProt O60674); experiment: Inhibition of recombinant human JAK2 using Ulight-CAGAGAIETDKEYYTVKD as substrate measured after 60 mins by LANCE assay
Chain of Tyrosine-protein kinase JAK2 (O60674 whole entry): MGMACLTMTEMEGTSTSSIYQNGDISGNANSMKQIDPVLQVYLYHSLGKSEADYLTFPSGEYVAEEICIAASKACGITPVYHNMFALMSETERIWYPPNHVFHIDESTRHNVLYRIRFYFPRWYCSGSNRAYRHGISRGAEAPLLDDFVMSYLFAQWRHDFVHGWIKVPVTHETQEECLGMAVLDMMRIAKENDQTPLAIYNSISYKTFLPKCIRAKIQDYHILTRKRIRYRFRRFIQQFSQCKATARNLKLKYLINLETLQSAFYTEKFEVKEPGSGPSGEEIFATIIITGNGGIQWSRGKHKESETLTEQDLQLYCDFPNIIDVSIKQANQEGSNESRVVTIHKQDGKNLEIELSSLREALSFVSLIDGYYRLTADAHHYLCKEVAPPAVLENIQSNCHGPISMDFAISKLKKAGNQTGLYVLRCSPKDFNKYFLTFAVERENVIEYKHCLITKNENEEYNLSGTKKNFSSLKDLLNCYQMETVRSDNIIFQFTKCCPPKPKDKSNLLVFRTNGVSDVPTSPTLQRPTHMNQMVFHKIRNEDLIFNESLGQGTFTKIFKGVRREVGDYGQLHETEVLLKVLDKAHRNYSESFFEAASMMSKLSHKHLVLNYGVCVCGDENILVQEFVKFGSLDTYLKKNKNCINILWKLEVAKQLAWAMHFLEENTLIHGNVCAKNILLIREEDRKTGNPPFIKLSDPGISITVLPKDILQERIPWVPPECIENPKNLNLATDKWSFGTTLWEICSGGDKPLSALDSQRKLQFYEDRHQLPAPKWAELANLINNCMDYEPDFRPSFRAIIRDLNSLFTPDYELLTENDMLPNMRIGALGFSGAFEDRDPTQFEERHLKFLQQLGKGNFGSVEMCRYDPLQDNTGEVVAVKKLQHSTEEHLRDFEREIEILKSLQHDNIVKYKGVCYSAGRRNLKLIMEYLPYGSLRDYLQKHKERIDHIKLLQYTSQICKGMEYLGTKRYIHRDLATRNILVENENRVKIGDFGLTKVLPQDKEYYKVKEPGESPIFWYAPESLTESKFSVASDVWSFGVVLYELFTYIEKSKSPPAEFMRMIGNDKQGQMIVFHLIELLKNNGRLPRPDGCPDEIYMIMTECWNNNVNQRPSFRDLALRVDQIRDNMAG

[2] = target: T1, Histone deacetylase (Homo sapiens) (UniProt Q13547+O15379+Q9UBN7+Q92769+Q9UQL6+Q8WUI4+Q9BY41+Q96DB2+P56524+Q9UKV0+Q969S8); experiment: Potency index, ratio of SAHA IC50 to test compound IC50 for inhibition of HDAC in human HeLa cell nuclear extract; assay type: cell-based
How it was run: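 HeLa cell nuclear extract was incubated with serial concentrations of compound for 5 min at 37 °C. Boc-Lys(acetyl)-AMC substrate was added for 30 min at 37 °C, then developer containing trypsin and TSA for 20 min. Fluorescence was read at ex 390/em 460 nm against control wells.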

Histone deacetylase = experiment: Inhibition of HDAC in human HeLa nuclear extract using Boc-Lys(acetyl)-AMC as substrate preincubated for 5 mins followed by substrate addition and measured after 30 mins by fluorescence assay; assay type: cell-based
Jurkat = experiment: Antiproliferative activity against human Jurkat cells assessed as reduction in cell viability after 48 hrs by MTT assay; assay type: functional, cell-based
K562 = experiment: Antiproliferative activity against human K562 cells assessed as reduction in cell viability after 48 hrs by MTT assay; assay type: functional, cell-based; conditions: K562, 48 h
Histone deacetylase 2 [3] = target: T2, Histone deacetylase 2 (Homo sapiens, UniProt Q92769); conditions: A549, at 80 to 400 nM
T2 sequence (Q92769 whole entry): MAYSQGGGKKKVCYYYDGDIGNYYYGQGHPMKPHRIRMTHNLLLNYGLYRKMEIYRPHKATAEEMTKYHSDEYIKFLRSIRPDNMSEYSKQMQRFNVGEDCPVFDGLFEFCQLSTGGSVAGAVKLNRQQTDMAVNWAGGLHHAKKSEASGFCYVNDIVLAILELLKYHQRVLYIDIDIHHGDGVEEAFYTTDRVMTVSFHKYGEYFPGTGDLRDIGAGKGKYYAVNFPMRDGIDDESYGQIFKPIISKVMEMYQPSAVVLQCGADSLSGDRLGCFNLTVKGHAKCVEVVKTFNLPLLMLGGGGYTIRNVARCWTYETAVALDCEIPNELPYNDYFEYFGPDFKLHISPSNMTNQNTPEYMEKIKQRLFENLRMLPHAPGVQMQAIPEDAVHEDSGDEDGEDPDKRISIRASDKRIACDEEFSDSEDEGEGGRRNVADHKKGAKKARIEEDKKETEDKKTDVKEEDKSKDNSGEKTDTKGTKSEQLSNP

Histone deacetylase 8 = target: T3, Histone deacetylase 8 (Homo sapiens, UniProt Q9BY41); experiment: Inhibition of HDAC8 (unknown origin) using Boc-Lys(trifluoroacetyl)-AMC as substrate preincubated for 5 mins followed by substrate addition and measured after 30 mins by fluorescence assay
T3 sequence (Q9BY41 whole entry): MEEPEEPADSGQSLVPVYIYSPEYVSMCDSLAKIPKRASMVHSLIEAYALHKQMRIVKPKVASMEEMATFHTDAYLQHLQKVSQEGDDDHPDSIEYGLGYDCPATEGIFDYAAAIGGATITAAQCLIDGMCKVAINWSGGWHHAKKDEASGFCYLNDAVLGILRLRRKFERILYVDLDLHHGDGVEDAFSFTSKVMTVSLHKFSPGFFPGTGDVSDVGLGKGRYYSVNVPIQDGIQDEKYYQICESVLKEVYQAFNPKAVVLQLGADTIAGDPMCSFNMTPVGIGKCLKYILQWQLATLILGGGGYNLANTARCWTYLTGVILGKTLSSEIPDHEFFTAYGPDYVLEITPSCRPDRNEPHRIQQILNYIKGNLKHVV

Histone deacetylase 2 [4] = target: T2, Histone deacetylase 2; experiment: Inhibition of HDAC2 (unknown origin) using Boc-Lys(acetyl)-AMC as substrate preincubated for 5 mins followed by substrate addition and measured after 30 mins by fluorescence assay
[5] = target: T4, Protein deacetylase HDAC6 (Homo sapiens, UniProt Q9UBN7); experiment: Inhibition of HDAC6 (unknown origin) using Boc-Lys(acetyl)-AMC as substrate preincubated for 5 mins followed by substrate addition and measured after 30 mins by fluorescence assay
T4 sequence (Q9UBN7 whole entry): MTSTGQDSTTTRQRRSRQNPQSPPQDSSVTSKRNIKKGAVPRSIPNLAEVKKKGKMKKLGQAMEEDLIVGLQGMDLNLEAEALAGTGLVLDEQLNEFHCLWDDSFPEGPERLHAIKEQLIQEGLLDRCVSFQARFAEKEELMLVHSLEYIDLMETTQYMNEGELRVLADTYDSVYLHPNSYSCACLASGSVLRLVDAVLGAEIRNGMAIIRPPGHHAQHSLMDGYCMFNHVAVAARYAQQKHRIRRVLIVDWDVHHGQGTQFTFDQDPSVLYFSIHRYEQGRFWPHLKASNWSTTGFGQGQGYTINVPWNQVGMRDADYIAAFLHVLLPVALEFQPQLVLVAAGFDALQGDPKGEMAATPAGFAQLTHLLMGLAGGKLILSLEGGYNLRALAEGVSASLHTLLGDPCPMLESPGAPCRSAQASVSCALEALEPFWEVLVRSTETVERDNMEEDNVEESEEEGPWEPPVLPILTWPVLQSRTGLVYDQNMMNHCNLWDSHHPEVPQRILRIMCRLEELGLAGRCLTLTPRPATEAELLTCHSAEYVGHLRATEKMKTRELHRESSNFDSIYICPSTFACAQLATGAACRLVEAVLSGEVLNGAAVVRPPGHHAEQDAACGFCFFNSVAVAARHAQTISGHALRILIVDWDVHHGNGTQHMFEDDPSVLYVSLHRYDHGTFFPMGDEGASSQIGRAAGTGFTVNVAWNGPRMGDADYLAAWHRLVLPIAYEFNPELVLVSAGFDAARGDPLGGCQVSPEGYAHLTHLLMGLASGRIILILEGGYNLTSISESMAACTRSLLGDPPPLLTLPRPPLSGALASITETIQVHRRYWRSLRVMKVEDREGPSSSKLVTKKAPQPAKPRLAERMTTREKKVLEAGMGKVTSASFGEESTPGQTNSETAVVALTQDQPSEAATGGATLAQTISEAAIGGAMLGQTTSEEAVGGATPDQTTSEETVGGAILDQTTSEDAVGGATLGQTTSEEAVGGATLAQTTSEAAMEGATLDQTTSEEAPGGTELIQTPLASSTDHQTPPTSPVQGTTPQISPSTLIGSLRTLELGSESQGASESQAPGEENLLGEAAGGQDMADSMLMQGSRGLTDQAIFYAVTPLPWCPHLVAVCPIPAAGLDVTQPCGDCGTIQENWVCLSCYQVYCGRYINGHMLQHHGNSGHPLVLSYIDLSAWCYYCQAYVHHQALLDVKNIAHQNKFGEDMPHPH

[6] = target: T5, Tyrosine-protein kinase JAK3 (Homo sapiens, UniProt P52333); experiment: Inhibition of recombinant human JAK3 using Ulight-CAGAGAIETDKEYYTVKD as substrate measured after 60 mins by LANCE assay
T5 sequence (P52333 whole entry): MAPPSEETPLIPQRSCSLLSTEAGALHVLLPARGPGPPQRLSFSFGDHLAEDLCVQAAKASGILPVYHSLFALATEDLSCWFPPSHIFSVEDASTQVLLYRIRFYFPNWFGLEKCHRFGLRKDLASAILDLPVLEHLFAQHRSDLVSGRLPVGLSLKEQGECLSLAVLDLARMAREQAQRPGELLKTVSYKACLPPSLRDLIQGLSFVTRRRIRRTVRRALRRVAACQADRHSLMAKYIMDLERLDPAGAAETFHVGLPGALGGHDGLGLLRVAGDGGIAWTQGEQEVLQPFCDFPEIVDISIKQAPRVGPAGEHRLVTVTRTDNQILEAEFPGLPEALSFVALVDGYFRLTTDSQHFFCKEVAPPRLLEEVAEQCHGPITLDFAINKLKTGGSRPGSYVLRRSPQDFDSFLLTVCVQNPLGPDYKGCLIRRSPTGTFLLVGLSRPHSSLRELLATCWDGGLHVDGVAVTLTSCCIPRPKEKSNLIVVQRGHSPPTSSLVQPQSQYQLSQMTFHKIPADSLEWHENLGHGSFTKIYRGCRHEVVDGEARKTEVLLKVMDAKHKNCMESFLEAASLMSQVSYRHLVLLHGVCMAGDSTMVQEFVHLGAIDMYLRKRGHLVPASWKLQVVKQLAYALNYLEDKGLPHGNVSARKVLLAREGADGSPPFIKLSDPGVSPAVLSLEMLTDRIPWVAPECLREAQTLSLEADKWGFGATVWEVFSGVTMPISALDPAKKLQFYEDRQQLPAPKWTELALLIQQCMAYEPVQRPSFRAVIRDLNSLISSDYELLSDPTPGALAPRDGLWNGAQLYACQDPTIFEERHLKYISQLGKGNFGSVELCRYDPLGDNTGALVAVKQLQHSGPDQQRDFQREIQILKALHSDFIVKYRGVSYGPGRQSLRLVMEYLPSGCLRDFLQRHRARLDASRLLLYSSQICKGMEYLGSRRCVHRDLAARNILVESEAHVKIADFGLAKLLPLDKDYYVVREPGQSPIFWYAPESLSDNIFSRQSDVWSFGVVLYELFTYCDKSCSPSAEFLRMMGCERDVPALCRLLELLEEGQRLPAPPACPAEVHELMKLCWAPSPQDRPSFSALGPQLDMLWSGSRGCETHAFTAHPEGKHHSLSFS

[7] = target: Tyrosine-protein kinase JAK1 (Homo sapiens, UniProt P23458); experiment: Inhibition of recombinant human JAK1 using Ulight-CAGAGAIETDKEYYTVKD as substrate measured after 60 mins by LANCE assay
Chain of Tyrosine-protein kinase JAK1 (P23458 whole entry): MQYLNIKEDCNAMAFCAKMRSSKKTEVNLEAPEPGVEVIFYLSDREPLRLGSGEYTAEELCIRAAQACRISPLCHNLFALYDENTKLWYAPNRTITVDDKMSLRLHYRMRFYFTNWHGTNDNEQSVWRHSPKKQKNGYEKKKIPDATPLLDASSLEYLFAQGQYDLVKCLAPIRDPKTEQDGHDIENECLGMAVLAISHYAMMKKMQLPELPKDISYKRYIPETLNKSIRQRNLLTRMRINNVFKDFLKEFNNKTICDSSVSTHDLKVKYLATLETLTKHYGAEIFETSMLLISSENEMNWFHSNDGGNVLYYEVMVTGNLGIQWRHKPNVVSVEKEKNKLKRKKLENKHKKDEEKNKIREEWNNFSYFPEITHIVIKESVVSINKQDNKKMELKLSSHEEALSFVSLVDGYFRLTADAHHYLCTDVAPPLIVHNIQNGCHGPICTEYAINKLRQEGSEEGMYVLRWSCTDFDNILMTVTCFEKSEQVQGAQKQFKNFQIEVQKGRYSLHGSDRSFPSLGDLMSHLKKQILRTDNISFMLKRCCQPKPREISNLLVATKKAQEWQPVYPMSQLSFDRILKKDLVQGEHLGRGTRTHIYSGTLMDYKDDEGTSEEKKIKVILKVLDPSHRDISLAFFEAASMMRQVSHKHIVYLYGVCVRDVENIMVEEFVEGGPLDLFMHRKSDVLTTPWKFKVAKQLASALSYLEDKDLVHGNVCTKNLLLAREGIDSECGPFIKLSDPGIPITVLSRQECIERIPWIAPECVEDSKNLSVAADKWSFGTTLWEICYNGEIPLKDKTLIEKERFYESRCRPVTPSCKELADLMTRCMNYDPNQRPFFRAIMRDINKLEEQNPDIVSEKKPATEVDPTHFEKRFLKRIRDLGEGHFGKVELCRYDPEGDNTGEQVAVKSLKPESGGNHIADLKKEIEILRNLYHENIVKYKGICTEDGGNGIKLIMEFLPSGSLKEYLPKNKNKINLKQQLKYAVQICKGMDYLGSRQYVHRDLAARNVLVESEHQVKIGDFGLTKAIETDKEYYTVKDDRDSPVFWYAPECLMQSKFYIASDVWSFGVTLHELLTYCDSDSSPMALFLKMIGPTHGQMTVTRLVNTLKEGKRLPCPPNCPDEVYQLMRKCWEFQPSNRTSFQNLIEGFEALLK
How it was run: (§1)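 Human recombinant JAK enzyme assays run by a contract lab. IC50 was taken from a non-linear curve fit, with all parameters allowed to float. Assays were run in replicate (n>2) and reported as mean ± SD.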

[8] = target: Non-receptor tyrosine-protein kinase TYK2 (Homo sapiens, UniProt P29597); experiment: Inhibition of recombinant human TYK2 using Ulight-CAGAGAIETDKEYYTVKD as substrate measured after 60 mins by LANCE assay; how it was run: as §1
Chain of Non-receptor tyrosine-protein kinase TYK2 (P29597 whole entry): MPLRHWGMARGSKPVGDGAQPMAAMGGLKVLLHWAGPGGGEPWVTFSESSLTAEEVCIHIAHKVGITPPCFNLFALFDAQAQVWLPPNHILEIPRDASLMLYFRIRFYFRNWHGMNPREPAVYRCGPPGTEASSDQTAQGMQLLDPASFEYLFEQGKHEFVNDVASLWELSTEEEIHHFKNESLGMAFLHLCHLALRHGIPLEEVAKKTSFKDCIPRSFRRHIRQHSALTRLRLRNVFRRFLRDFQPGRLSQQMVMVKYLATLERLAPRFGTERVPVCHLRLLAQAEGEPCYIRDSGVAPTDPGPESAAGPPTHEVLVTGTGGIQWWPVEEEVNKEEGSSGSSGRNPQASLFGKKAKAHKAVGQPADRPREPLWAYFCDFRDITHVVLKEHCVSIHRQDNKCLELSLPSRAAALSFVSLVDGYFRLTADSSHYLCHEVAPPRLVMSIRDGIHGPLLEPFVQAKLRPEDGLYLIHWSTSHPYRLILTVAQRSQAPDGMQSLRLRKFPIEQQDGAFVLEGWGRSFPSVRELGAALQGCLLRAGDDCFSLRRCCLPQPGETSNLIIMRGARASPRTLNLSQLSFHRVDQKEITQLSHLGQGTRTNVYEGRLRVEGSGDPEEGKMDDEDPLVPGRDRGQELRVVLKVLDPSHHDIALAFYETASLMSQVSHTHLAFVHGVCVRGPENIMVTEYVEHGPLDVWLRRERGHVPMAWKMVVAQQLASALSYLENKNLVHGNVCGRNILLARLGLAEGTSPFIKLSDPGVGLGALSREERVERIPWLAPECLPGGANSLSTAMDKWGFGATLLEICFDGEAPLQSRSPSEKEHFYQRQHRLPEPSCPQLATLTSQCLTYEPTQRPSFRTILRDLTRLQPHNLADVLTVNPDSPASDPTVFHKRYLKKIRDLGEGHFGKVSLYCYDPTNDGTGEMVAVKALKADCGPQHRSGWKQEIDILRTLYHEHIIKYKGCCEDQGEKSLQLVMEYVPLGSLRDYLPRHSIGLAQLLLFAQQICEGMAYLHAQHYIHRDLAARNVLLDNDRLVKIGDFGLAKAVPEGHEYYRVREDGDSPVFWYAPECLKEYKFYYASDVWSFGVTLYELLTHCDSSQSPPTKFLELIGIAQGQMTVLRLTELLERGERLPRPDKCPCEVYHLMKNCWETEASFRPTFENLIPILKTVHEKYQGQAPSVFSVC

[9] = target: T1, Histone deacetylase (Homo sapiens); experiment: Inhibition of HDAC in human HeLa nuclear extract at 10 uM using Boc-Lys(acetyl)-AMC as substrate preincubated for 5 mins followed by substrate addition and measured after 30 mins by fluorescence assay; assay type: cell-free
How it was run: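 HeLa nuclear extract mixed with compound and held at 37 °C for 5 min. Boc-Lys(acetyl)-AMC added and incubated 30 min at 37 °C. Quenched with developer containing trypsin and trichostatin A, then 20 min at 37 °C. Fluorescence read at ex 390/em 460 nm; inhibition calculated relative to control wells.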

Row | Compound | IC50 (MOLT-4) | IC50 [1] | Ratio IC50 [2] | IC50 (Histone deacetylase) | IC50 (Jurkat) | IC50 (K562) | inhibition (Histone deacetylase 2 [3]) | IC50 (Histone deacetylase 8) | IC50 (Histone deacetylase 2 [4]) | IC50 [5] | IC50 [6] | IC50 [7] | IC50 [8] | inhibition [9] | IC50 (HEL)
1 | COc1ccc(Nc2nc(Nc3cnn(CCCCCCC(=O)NO)c3)ncc2Cl)cc1 | 0.17 µM | 0.01 µM | > 50 | 0.003 µM | 0.13 µM | 0.62 µM | – | – | – | – | – | – | – | – | 0.21 µM
2 | O=C(CCCCCCn1cc(Nc2ncc(Cl)c(Nc3ccc(F)cc3)n2)cn1)NO | 0.22 µM | 0.015 µM | > 50 | 0.003 µM | 0.12 µM | 0.5 µM | – | – | – | – | – | – | – | – | 0.21 µM
3 | Clc1cccc(Nc2nc(Nc3cn[nH]c3)ncc2Cl)c1 | – | – | – | – | – | – | – | – | – | – | – | – | – | inactive | –

Now from value to molecule, other results behind:

Row | IC50 (MOLT-4) | IC50 [1] | Ratio IC50 [2] | IC50 (Histone deacetylase) | IC50 (Jurkat) | IC50 (K562) | inhibition (Histone deacetylase 2 [3]) | IC50 (Histone deacetylase 8) | IC50 (Histone deacetylase 2 [4]) | IC50 [5] | IC50 [6] | IC50 [7] | IC50 [8] | inhibition [9] | Compound | IC50 (HEL)
4 | 0.11 µM | 0.036 µM | – | 0.015 µM | 0.07 µM | 0.59 µM | Active | 4.07 µM | 0.19 µM | 0.029 µM | – | – | – | – | CNc1nc(Nc2cnn(CCCCCCC(=O)NO)c2)ncc1Cl | 0.1 µM
5 | 0.12 µM | 0.014 µM | > 50 | 0.002 µM | 0.1 µM | 0.32 µM | – | – | – | – | 0.0076 µM | 0.01 µM | 0.094 µM | – | O=C(CCCCCCn1cc(Nc2ncc(Cl)c(Nc3ccc(Cl)cc3)n2)cn1)NO | 0.12 µM
